From paper PMC4698184 (Antiviral Research, 2015)

Assays:
[1] = cited from earlier work
[2] = ref Dragovich et al., 1999; cited from earlier work
EV-D68 = experiment: Cell-based inhibition assay; conditions: Enterovirus D, EVD68, WI-38, read-out: EC50 EV-D68
Outline: (§1)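 WI-38 cells, confluent or semi-confluent, at 37 °C were infected at MOI 0.05 for 1 h. Inoculum was then replaced with medium containing test compound (up to 100 μM) or DMSO (<0.1%). Cells were incubated up to 168 h, until 80–90% CPE. Virus yield was titrated by TCID50 (Reed–Muench), and EC50 was derived by curve fitting.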

HRV51 = experiment: Cell-based inhibition assay; conditions: Human rhinovirus sp., HRV51, WI-38, read-out: EC50 HRV51
Outline: as §1

HRV1B = experiment: Cell-based inhibition assay; conditions: Human rhinovirus sp., WI-38, read-out: EC50 HRV1B
Outline: as §1

HRV strains = conditions: read-out: EC50 against HRV strains; ref Patick et al., 2005; cited from earlier work

| Compound | oral bioavailability ([1]; ref Dragovich et al., 1999) | aqueous solubility [2] | EC50 (EV-D68) [nM] | EC50 (HRV51) [nM] | EC50 (HRV1B) [nM] | oral availability ([1]; ref Patick et al., 2005) | EC50 (HRV strains) [nM] |
| --- | --- | --- | --- | --- | --- | --- | --- |
| CCOC(=O)/C=C/[C@H](C[C@@H]1CCNC1=O)NC(=O)[C@@H](CC(=O)[C@@H](NC(=O)c1cc(C)on1)C(C)C)Cc1ccc(F)cc1 [AG7088] | low oral bioavailability | poor aqueous solubility | 10 ± 3 | 50 ± 30 | 20 ± 10 | – | – |
| Cc1cc(CCCOc2c(C)cc(-c3noc(C(F)(F)F)n3)cc2C)on1 [Plecornaril, Pleconaril] | – | – | 600 ± 140 | 70 ± 20 | 270 ± 180 | – | – |
| C#CC[C@@H](C(=O)N[C@H](/C=C/C(=O)OCC)C[C@@H]1CCNC1=O)n1cccc(NC(=O)c2cc(C)on2)c1=O [Compound 1 (Patick et al., 2005)] | – | – | – | – | – | orally available | < 100 |
